Data published in paper PMC7980362 (Proceedings of the National Academy of Sciences of the …, 2021).
Where two headings read alike, the source gives them in different places.

Legend:
[1] = system: M. mazei Connectase; experiment: Time course of the Connectase reaction with one primary substrate; type: biochemical; details: 0.9 µM M. mazei Connectase, 3.7 µM Ub-(5)KDPGA(10), 37 °C
How it was run: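 M. mazei Connectase-His6 incubated with His6-Ub-(5)KDPGA(10) primary substrate only, no secondary substrate. Buffer: 50 mM acetate/MES/Hepes, 150 mM NaCl, 50 mM KCl, 5 mM TCEP, pH 7.0. Time points were stopped with 2% SDS and run on Coomassie-stained 12% gels.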

[2] = system: ubiquitin ligation substrates (Ub-(5)KDPGA(15)/PGA(15)-Ub; Ub-[…]/GGG-Ub); type: biochemical
[3] = system: Ub-(5)KDPGA(15) and PGA(15)-Ub substrates; experiment: Reaction rates of M. mazei Connectase at different temperatures; type: biochemical
How it was run: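 His6-Ub-(5)KDPGA(15) and PGA(15)-Ub-His6, each 6.25 µM, incubated with M. mazei Connectase-His6 at 400× lower concentration, at 25 °C, 37 °C or 50 °C. Buffer: 50 mM acetate/MES/Hepes, 150 mM NaCl, 50 mM KCl, 5 mM TCEP, pH 7.0. Time points were stopped with 2% SDS and run on Coomassie-stained 12% gels. Bands were quantified to give rates.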

[4] = system: LPETG and GGG substrates; details: cited from earlier work

B1: Ub-(5)KDPGA(10): C. subterraneum ubiquitin fused C-terminally to M. mazei MtrA residues 148 to 167 (protein)
chain: MHHHHHHGSMKIKIVPAVGGGSPLELEVAPNATVGAVRTKVCAMKKLPPDTTRLTYKGRALKDTETLESLGVADGDKFVLITRTVGGRELASKDPGAFDADPLVVEI
- fraction of substrate modified (conjugate with Connectase) at any time [1]: ~7%

B2: M. mazei Connectase: sequence-specific protein ligase, monomeric homolog of 20S proteasome subunits from Methanosarcina mazei (protein)
chain: MTLVIAFIGKNGAVMAGDMREITFEGEKPDREKLEKELYSGSIVTDEEMQKKAEEFGVKITVADCKEKVSERNGVLVGEVSSAEGGVVKKRRLYASAGNFAIAELINTEMTLTSQGKGSNFIAFGNEFTKQVANKCFKDNWTKKSNLQDAVKILILCMETVARKTASVSKQFMIVQTASNADVLKVVEKDRNC
modifications: left off: Strep, C-terminal, kept
- ligase activity of Connectase relative to optimized SrtA5* ([2]; 100 µM substrates each, Connectase 50 °C, Sortase 37 °C): > 40 x
- ligation yield ([2]; protein-protein ligation of two ubiquitin molecules, equimolar substrates): ~50%
- temperature of maximum activity [3]: 50 °C

B3: SrtA5*: evolved SrtA pentamutant with significantly increased activity (protein)
chain: MQAKPQIPKDKSKVAGYIEIPDADIKEPVYPGPATREQLNRGVSFAEENESLDDQNISIAGHTFIDRPNYQFTNLKAAKKGSMVYFKVGNETRKYKMTSIRNVKPTAVEVLDEQKGKDKQLTLITCDDYNEETGVWETRKIFVATEVKLEHHHHHH
- ligase activity of SrtA5* compared with SrtA ([2]; Ub-GGSLPETGGG and GGG-Ub substrates, 37 °C): ~100 x
- Km ([4]; read-out: KM GGG): 4700 µM
- Km ([4]; read-out: KM LPETG): 170 µM

B4: SrtA: S. aureus Sortase A without membrane anchor, reference ligase (protein)
chain: MRGSHHHHHHGSQAKPQIPKDKSKVAGYIEIPDADIKEPVYPGPATPEQLNRGVSFAEENESLDDQNISIAGHTFIDRPNYQFTNLKAAKKGSMVYFKVGNETRKYKMTSIRDVKPTDVEVLDEQKGKDKQLTLITCDDYNEKTGVWEKRKIFVATEVK
- kcat Ligation/kcat Hydrolysis [4]: ≈ 3.3
